Screens from PubChem BioAssay.
Most compounds without a hit are left out; they make up all but 2.4% or so of the library.
TCR-CD3 inh – inhibitors of human TCR-CD3 interaction. TAMRA-labeled TCR probe fluorescence, biochemical. inhibition, % at 9.4 µM. 360,000 tested, 0.37% active. AID 651800; in the data active means inhibition above about 19%;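 further: recombinant mutant TCR 2C K166C tagged with TAMRA read by polarization; 0% = receptor in buffer alone and 100% = receptor with positive control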
SIAE inh – blocks human sialic acid acetylesterase; Q9HAT2; SIAE FP-Rh probe binding, fluorescence polarization; inhibition, % at 9.66 µM; 370,000 tested, 0.69% active;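 active means inhibition above a cutoff: mean of compounds within the control limits plus 3 SD of those, cut at about 17% in these data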;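 further: 0% = plate median of compound wells and 100% = probe without SIAE protein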
Apaf1 inhib – human Apaf-1 inhibition; 330,000 tested, 0.71% active; reconstituted apoptosome caspase-3 activity, DEVD-Rh110 fluorescence; O14727; inhibition, % at 20 µM; active means inhibition of at least 40% at 20 µM;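 further: plate controls were DMSO wells for no effect and DEVD-CHO caspase inhibitor wells for full effect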
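Medium: Hepes buffer, pH 7.5 / System: biochemical Apaf-1 apoptosome reconstitution / Measured by: Rh110 fluorescence, excitation 480 nm, emission 540 nm / Times: compound with Apaf-1, dATP, procaspase-3 30 min, then 50 min reaction, room temperature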
PAD4 FP inh – blocks human protein arginine deiminase 4; Q9UM07; recombinant PAD4, RCA probe fluorescence polarization; inhibition, % at 6.36 µM; 330,000 tested, 0.41% active;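 active means percent inhibition above a cutoff equal to the mean of all tested compounds plus 3 SD, cut at about 15% in these data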;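 further: 0% = PAD4 with RCA probe and DMSO and 100% = probe without PAD4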
GSTO1 counter – blocks human GSTO1 in RBBP9 counter-screen; P78417; recombinant GSTO1, activity-based probe fluorescence polarization; inhibition, % at 5.96 µM; 300,000 tested, 1.1% active;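 active means inhibition above the campaign mean inhibition plus 3 SD, cut at about 35% in these data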;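 further: 0% = GSTO1-1 with DMSO and 100% = wells lacking GSTO1-1 enzyme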
TDP2 inh – TDP2 (human) inhibition, absorbance primary screen. recombinant TDP2, T5PNP hydrolysis, p-nitrophenol absorbance 415 nm. inhibition, % at 12.8 µM. 370,000 tested, 0.34% active. O95551;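 active means inhibition above the mean of all tested compounds plus 3 SD, set per campaign, cut at about 25% in these data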;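 further: 0% = DMSO with enzyme and 100% = buffer with substrate but no TDP2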
Target sequence (O95551 whole entry, looked up): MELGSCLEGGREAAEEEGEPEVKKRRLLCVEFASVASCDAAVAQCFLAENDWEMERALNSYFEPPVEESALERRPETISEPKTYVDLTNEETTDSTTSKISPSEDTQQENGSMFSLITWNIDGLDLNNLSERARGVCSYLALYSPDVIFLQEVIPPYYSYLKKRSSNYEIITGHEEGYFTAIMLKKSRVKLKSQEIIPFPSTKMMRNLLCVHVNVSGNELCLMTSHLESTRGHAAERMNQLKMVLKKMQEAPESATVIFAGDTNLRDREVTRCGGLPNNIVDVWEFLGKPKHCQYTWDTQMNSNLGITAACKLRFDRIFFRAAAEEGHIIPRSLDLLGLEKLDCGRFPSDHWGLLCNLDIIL
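Material: recombinant human TDP2; quantity: TDP2 enzyme at 120 nM final; medium: Tris-HCl pH 7.5 with MgCl2; compound: single concentration, 12.8 µM nominal, with 1% DMSO; incubation: 2 h enzyme incubation at 37 °C; signal: epi absorbance; measure: percent inhibition; benchmarks: high control without enzyme, low control DMSO plus TDP2; repeats: singlicate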
SIAE inh conf – human SIAE inhibition, confirmation | 2,300 tested, 13% active | inhibition, % at 9.66 µM | shares compounds with SIAE inh | SIAE FP-Rh activity-based probe, fluorescence polarization | AID 1117263;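 active means mean inhibition of the replicates above the hit cutoff set in the primary screen, cut at about 17% in these data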;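 further: 0% = SIAE with DMSO and probe and 100% = probe without SIAE; inhibitors lower polarization as more probe stays unbound to SIAE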
Active calls of the source: *; / = no result given.

SMILES	TCR-CD3 inh	SIAE inh	Apaf1 inhib	PAD4 FP inh	GSTO1 counter	TDP2 inh	SIAE inh conf
COc1ccc(OCc2cc(C(=O)N3CCCC(O)C3)no2)c2ccccc12 (stereo not given)	-1	18*	20	3	7	16	0
Nc1ccn([C@@H]2O[C@H](C(=O)N[C@H](Cc3ccccc3)C(=O)N3CCN(C(=O)N4CCCCC4)CC3)[C@@H](O)[C@H]2O)c(=O)n1	-3	23*	/	/	/	3	18*
COc1ccccc1OCC(=O)Nc1ccc(C(N)=O)cc1	1	18*	-6	-1	-3	-5	-2
CCOC(=O)C(O)(C1C(=O)CC(C)(C)CC1=O)C(F)(F)F (stereo not given)	-3	33*	0	-6	6	0	19*
N#C/C(=C/c1ccc(N2CCCCC2)o1)C(=O)Nc1ccc2ccccc2c1	1	21*	/	/	/	8	3
COc1ccccc1CNc1nc(NCc2ccccc2OC)c2sccc2n1	-7	20*	/	/	/	-5	13
CCC(C)N=CC1=C(O)C(C(=O)OC)C(C)(C)CC1=O (stereo not given)	0	3	9	-2	9	5	/
CN(C(=O)COc1ncnc2sccc12)c1ccccc1	-3	-2	-2	3	4	-17	/
CCN(C(=O)COC(=O)/C=C/c1cnc2ccccc2n1)C1CCS(=O)(=O)C1 (stereo not given)	0	28*	-9	-2	-6	-4	-1
Cc1cc(C)n2nc(SCc3nnc(-c4ccccc4Br)o3)nc2n1	4	22*	-17	-6	6	1	1
COc1cc(C(=O)N/N=C/c2cn(Cc3ccccc3)c3ccccc23)ccc1O	9	25*	15	/	/	-3	10
CNC(=O)c1c(NC(=O)c2ccc(S(=O)(=O)N3CCCCC3C)cc2)sc2c1CCN(C)C2 (stereo not given)	4	17*	4	2	-5	12	6
Nc1cccc(C2=Nc3cccc4cccc(c34)N2)c1	0	45*	/	-6	2	5	4
O=C(Nc1ccc(F)c(Cl)c1)C1CC(=O)N(Cc2ccco2)C1 (stereo not given)	3	1	-8	2	/	-11	/
COc1cccc(CNc2nccs2)c1O	4	18*	4	2	-1	16	1
CC(C)C(=O)N(c1ccc2oc(=O)sc2c1)S(=O)(=O)c1cccs1	5	-10	-2	15	17	-4	/
CCCC[C@@H]1C[C@H]1[C@@H](NC(=O)c1ccco1)c1ccc(Cl)cc1	7	-2	20	-5	0	-4	/
CC1=NNC(=O)C1CC(=O)N/N=C/C(C)=C/c1ccccc1 (stereo not given)	6	7	-5	0	6	-2	/
CC(=O)Nc1ccc(CNc2nc(NC(C)C)nc3cc(-c4ccccc4)sc23)cc1	3	55*	/	/	/	-3	53*
CC(C)C1(C2CCCC2)NC(=O)NC1=O (stereo not given)	-7	1	/	/	/	11	/
COC(=O)CC1C(=O)NCCN1C(=O)c1ccc2oc(C(C)C)nc2c1 (stereo not given)	7	-5	-3	-2	-2	17	/
CC(C)CC(=O)NCCNC(=O)c1cc(OCC(F)(F)F)ccc1OCC(F)(F)F	-12	-1	-7	2	0	-2	/
O=C(CSc1ccccc1)Nc1ccc(N2CCOCC2)c(F)c1	-5	18*	7	-1	7	0	3
COCCCNC(=S)N/N=C/c1ccc(OC)cc1	-2	1	-5	0	3	-2	/
CSc1ccc(/C=N/Nc2nc(C)cc(=O)[nH]2)cc1	2	-2	20	2	-9	-1	/
Cc1ccc(OCC(=O)N2CCC(N3CC(C)CC(C)C3)CC2)cc1 (stereo not given)	8	-3	9	3	2	6	/
COc1ccc(C(=O)Nc2cc3c4c(c2)CC(=O)N4CCC3)c(OC)c1	/	/	9	-3	12	/	/
Cc1ccccc1Nc1nc(N)nc(CSc2nncn2C)n1	4	6	-17	4	-4	12	/
CCCCCCSc1cc(-c2nc3cc(C)ccn3c2NCCCC)ccc1OC	2	12	23	1	9	-6	/
